Assay results: ChEMBL document CHEMBL2034836, “Synthesis and anti-HIV activities of glutamate and peptide conjugates of nucleoside reverse transcriptase inhibitors” (J Med Chem, 2012)

Tests used:
[1] = test system: Human immunodeficiency virus 1; experiment: Antiviral activity against HIV1 3B infected in HeLa P4/R5 cells assessed as reduction of viral infection incubated for 2 hrs followed by incubated in drug-free medium for 46 hrs by single round infection beta-galactosidase reporter gene assay; format: functional, organism-based; details: Human immunodeficiency virus 1, 3B
Summary of the method: (§1)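 P4R5 MAGI cells (CD4 and coreceptors, HIV-1 LTR–β-galactosidase reporter) seeded at 1.2 × 10^4 cells/well ~18 h before infection; exposed 2 h at 37 °C to cell-free X4 IIIB or R5 BaL virus with or without compound, washed, cultured 46 h more; β-galactosidase chemiluminescent read-out. Infection reduction relative to untreated; EC50 by regression; triplicate wells; dextran sulfate control.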

[2] = test system: Human immunodeficiency virus 1; experiment: Antiviral activity against HIV1 BaL infected in HeLa P4/R5 cells assessed as reduction of viral infection incubated for 2 hrs followed by incubated in drug-free medium for 46 hrs by single round infection beta-galactosidase reporter gene assay; format: functional, organism-based; details: Human immunodeficiency virus 1, BaL; summary of the method: as §1
HeLa = experiment: Cytotoxicity against human HeLa P4/R5 cells after 48 hrs by MTT assay; format: cell-based; details: read-out: EC50 (the source's name)
Summary of the method: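 Same P4R5 MAGI cell design as the infection assay but without virus; viability read by MTT tetrazolium reduction; each concentration tested in triplicate wells.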

[3] = test system: Human immunodeficiency virus 1; experiment: Antiviral activity against wild type HIV1 clade B 94US3393IN clinical isolate infected in PHA-P-stimulated human PBMC assessed as reverse transcriptase activity incubated for 6 hrs followed by incubated in drug-free medium for 6 days by multiround infection assay; format: functional, organism-based; details: Human immunodeficiency virus 1, clade B 94US3393IN
[4] = test system: Human immunodeficiency virus 1; experiment: Antiviral activity against wild type HIV1 clade C 98USMSC5016 clinical isolate infected in PHA-P-stimulated human PBMC assessed as reverse transcriptase activity incubated for 6 hrs followed by incubated in drug-free medium for 6 days by multiround infection assay; format: functional, organism-based; details: Human immunodeficiency virus 1, clade C 98USMSC5016
[5] = test system: Human immunodeficiency virus 1; experiment: Antiviral activity against NNRTI-resistant HIV1 clade B A-17 clinical isolate infected in PHA-P-stimulated human PBMC assessed as reverse transcriptase activity incubated for 6 hrs followed by incubated in drug-free medium for 6 days by multiround infection assay; format: functional, organism-based; details: Human immunodeficiency virus 1, clade B A-17
[6] = test system: Human immunodeficiency virus 1; experiment: Antiviral activity against multidrug-resistant HIV1 clade B 4775-5 clinical isolate infected in PHA-P-stimulated human PBMC assessed as reverse transcriptase activity incubated for 6 hrs followed by incubated in drug-free medium for 6 days by multiround infection assay; format: functional, organism-based; details: Human immunodeficiency virus 1, clade B 4775-5
[7] = test system: Human immunodeficiency virus 1; experiment: Ratio of zidovudine EC50 to compound EC50 for HIV1 3B infected in HeLa P4/R5 cells; format: functional
[8] = test system: Human immunodeficiency virus 1; experiment: Ratio of zidovudine EC50 to compound EC50 for HIV1 BaL infected in HeLa P4/R5 cells; format: functional
[9] = test system: Human immunodeficiency virus 1; experiment: Ratio of lamivudine EC50 to compound EC50 for HIV1 3B infected in HeLa P4/R5 cells; format: functional
[10] = test system: Human immunodeficiency virus 1; experiment: Ratio of lamivudine EC50 to compound EC50 for HIV1 BaL infected in HeLa P4/R5 cells; format: functional

Compound	EC50 [1] [nM]	EC50 [2] [nM]	CC50 (HeLa) [nM]	further results
CC(=O)N[C@@H](CCC(=O)OC[C@H]1O[C@@H](n2cc(C)c(=O)[nH]c2=O)C[C@@H]1N=[N+]=[N-])C(=O)OC[C@@H]1O[C@H](n2ccc(N)nc2=O)CS1	12000	13400	> 154000	–
Cc1cn([C@H]2C[C@H](F)[C@@H](CO)O2)c(=O)[nH]c1=O [ALOVUDINE]	800	400	–	IC50 [3]: 2 nM; IC90 [3]: 20.4 nM; IC50 [4]: 2 nM; IC90 [4]: 12.3 nM; IC50 [5]: 26 nM; IC90 [5]: 87.2 nM; IC50 [6]: 107 nM; IC90 [6]: 1060 nM
CCCCCCCCCCCCCC(=O)N[C@@H](CCC(=O)OC[C@H]1O[C@@H](n2cc(C)c(=O)[nH]c2=O)C[C@@H]1F)C(=O)OC[C@@H]1O[C@H](n2ccc(N)nc2=O)CS1	2000	2700	> 126000	–
CCCCCCCCCCCCCC(=O)N[C@@H](CCC(=O)O)C(=O)OC[C@H]1O[C@@H](n2cc(C)c(=O)[nH]c2=O)C[C@@H]1F	6300	7700	> 51000	–
CC(=O)N[C@@H](CCC(=O)OC[C@H]1O[C@@H](n2cc(C)c(=O)[nH]c2=O)C[C@@H]1F)C(=O)OC[C@@H]1O[C@H](n2ccc(N)nc2=O)CS1	17000	12300	> 160000	–
Cc1cn([C@H]2C[C@H](N=[N+]=[N-])[C@@H](COC(=O)CC[C@H](NC(=O)CCC(=O)OC[C@H]3O[C@@H](n4cc(C)c(=O)[nH]c4=O)C[C@@H]3F)C(=O)OC[C@@H]3O[C@H](n4ccc(N)nc4=O)CS3)O2)c(=O)[nH]c1=O	900	1400	> 107000	IC50 [3]: 26.7 nM; IC90 [3]: 161 nM; IC50 [4]: 22.7 nM; IC90 [4]: 84.5 nM; IC50 [5]: 12.9 nM; IC90 [5]: 28.3 nM; IC50 [6]: 5.9 nM; IC90 [6]: 46 nM; Ratio EC50 [7]: 12; Ratio EC50 [8]: 10; Ratio EC50 [9]: 36; Ratio EC50 [10]: 8
Cc1cn([C@H]2C[C@H](N=[N+]=[N-])[C@@H](CO)O2)c(=O)[nH]c1=O [ZIDOVUDINE]	10800	14200	–	IC90 [3]: 21.3 nM; IC90 [4]: 34.2 nM; IC90 [5]: 152 nM; IC90 [6]: 10700 nM
CCCCCCCCCCCCCC(=O)NCCCC[C@H](NC(=O)[C@H](CCC(=O)OC[C@H]1O[C@@H](n2cc(C)c(=O)[nH]c2=O)C[C@@H]1F)NC(=O)CCCCCCCCCCCCC)C(=O)O	26800	29100	> 108000	–
CCCCCCCCCCCCCC(=O)N[C@@H](CCC(=O)OC[C@H]1O[C@@H](n2cc(C)c(=O)[nH]c2=O)C[C@@H]1N=[N+]=[N-])C(=O)OC[C@@H]1O[C@H](n2ccc(N)nc2=O)CS1	6000	6500	> 122000	–
CCCCCCCCCCCCCC(=O)OC[C@H](NC(C)=O)C(=O)NCCC(=O)N[C@@H](CCC(=O)OC[C@H]1O[C@@H](n2cc(C)c(=O)[nH]c2=O)C[C@@H]1N=[N+]=[N-])C(=O)NCC(=O)O	63100	86400	> 116000	–

Continued, in another order:

EC50 [1] [nM]	EC50 [2] [nM]	Compound	CC50 (HeLa) [nM]	further results
11100	6900	CCCCCCCCCCCCCC(=O)OC[C@H](NC(C)=O)C(=O)NCCC(=O)N[C@@H](CCC(=O)OC[C@H]1O[C@@H](n2cc(C)c(=O)[nH]c2=O)C[C@@H]1F)C(=O)NCC(=O)O	> 119000	–
600	300	CCCCCCCCCCCCCC(=O)N[C@@H](CCC(=O)OC[C@@H]1O[C@H](n2ccc(N)nc2=O)CS1)C(=O)OC[C@H]1O[C@@H](n2cc(C)c(=O)[nH]c2=O)C[C@@H]1F	> 38000	–
400	100	CCCCCCCCCCCCCC(=O)N[C@@H](CCC(=O)OC[C@@H]1O[C@H](n2cc(F)c(N)nc2=O)CS1)C(=O)OC[C@H]1O[C@@H](n2cc(C)c(=O)[nH]c2=O)C[C@@H]1F	> 37000	–
10600	6900	CCCCCCCCCCCCCC(=O)NCCCC[C@H](NC(=O)CCNC(=O)[C@H](CCC(=O)OC[C@H]1O[C@@H](n2cc(C)c(=O)[nH]c2=O)C[C@@H]1F)NC(C)=O)C(=O)O	> 121000	–
2400	3600	CCCCCCCCCCCCCC(=O)N[C@@H](CCC(=O)OC[C@H]1O[C@@H](n2cc(C)c(=O)[nH]c2=O)C[C@@H]1F)C(=O)OC[C@H]1O[C@@H](n2cc(C)c(=O)[nH]c2=O)C[C@@H]1N=[N+]=[N-]	> 120000	–
13500	13100	CC(=O)N[C@@H](CCC(=O)OC[C@H]1O[C@@H](n2cc(C)c(=O)[nH]c2=O)C[C@@H]1F)C(=O)OC[C@H]1O[C@@H](n2cc(C)c(=O)[nH]c2=O)C[C@@H]1N=[N+]=[N-]	> 151000	–
2000	800	Nc1nc(=O)n([C@@H]2CS[C@H](CO)O2)cc1F [EMTRICITABINE]	–	–
32700	11300	Nc1ccn([C@@H]2CS[C@H](CO)O2)c(=O)n1 [LAMIVUDINE]	–	–
